# Assay results: publication PMC9220501 (Chemico-Biological Interactions, 2022)
# How the values were obtained:
# Assay type in all cases: cell-based
# [1] = tested on: colon adenocarcinoma LS174; experiment: MTT cytotoxicity assay, LS174; conditions: Homo sapiens, LS174, 72 h, read-out: IC50 LS174
# lung fibroblasts MRC-5 = experiment: MTT cytotoxicity assay, normal MRC-5; conditions: Homo sapiens, MRC5, 72 h, read-out: IC50 MRC-5
# malignant melanoma A375 = experiment: MTT cytotoxicity assay, A375; conditions: Homo sapiens, A-375, 72 h, read-out: IC50 A375
# Summary of the method: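 A375 cells were kept in RPMI 1640 with 10% FBS, 2 mM L-glutamine, 25 mM HEPES and penicillin-streptomycin at 37 °C and 5% CO2. Cells were seeded at 3000 per well and allowed to adhere for 20 h. They were treated for 72 h, and survival was read by MTT. IC50 is the mean ± SD of three independent experiments.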
# [2] = tested on: chronic myelogenous leukemia K562 cells; experiment: MTT cytotoxicity assay, K562; conditions: Homo sapiens, K562, 72 h, read-out: IC50 K562
# [3] = tested on: cervical adenocarcinoma HeLa; experiment: MTT cytotoxicity assay, HeLa; conditions: Homo sapiens, 72 h, read-out: IC50 HeLa
# lung carcinoma A549 = experiment: MTT cytotoxicity assay, A549; conditions: Homo sapiens, A549, 72 h, read-out: IC50 A549
SMILES,IC50 [1],IC50 (lung fibroblasts MRC-5),IC50 (malignant melanoma A375),IC50 [2],IC50 [3],IC50 (lung carcinoma A549)
"COC(=O)C1=C(C)N(C)C(=S)NC1c1ccc(O)c(OC)c1 (centres unmarked) [4e, Methyl 1,2,3,4-tetrahydro-4-(4′-hydroxy-3′-methoxyphenyl)-1,6-dimethyl-2-thioxopyrimidine-5-carboxylate]",196 ± 2.87 µM,114 ± 2.36 µM,176 ± 2.9 µM,197 ± 0.54 µM,157 ± 6.52 µM,–
"COC(=O)C1=C(C)N(C)C(=S)NC1c1ccccc1 (centres unmarked) [4a, Methyl 1,2,3,4-tetrahydro-1,6-dimethyl-2-thioxo-4-phenylpyrimidine-5-carboxylate]",170.5 ± 1.28 µM,92.97 ± 0.59 µM,123 ± 7.17 µM,163 ± 4.62 µM,128 ± 15.4 µM,–
"COC(=O)C1=C(C)N(C)C(=S)NC1c1ccc([N+](=O)[O-])cc1 (centres unmarked) [4c, Methyl 4-(4′-nitrophenyl)-1,2,3,4-tetrahydro-1,6-dimethyl-2-thioxopyrimidine-5-carboxylate]",185 ± 5.5 µM,88.9 ± 6.31 µM,158 ± 7.84 µM,193 ± 3.75 µM,122 ± 12.8 µM,–
"COC(=O)C1=C(C)N(C)C(=S)NC1c1ccc(Cl)cc1 (centres unmarked) [4b, Methyl 4-(4′-chlorophenyl)-1,2,3,4-tetrahydro-1,6-dimethyl-2-thioxopyrimidine-5-carboxylate]",153 ± 9.08 µM,28.2 ± 0.32 µM,102 ± 6.26 µM,95.9 ± 1.85 µM,81.8 ± 9.57 µM,123 ± 6.05 µM
"COC(=O)C1=C(C)N(C)C(=S)NC1c1ccc(C(=O)O)cc1 (centres unmarked) [4d, 4-(5-(methoxycarbonyl)-1,2,3,4-tetrahydro-1,6-dimethyl-2-thioxopyrimidin-4-yl)benzoic acid]",> 200 µM,169 ± 8.98 µM,199.6 ± 0.59 µM,195 ± 7.62 µM,139 ± 7.64 µM,–
